In ChEMBL document CHEMBL3102781, “Synthesis and activity of substituted heteroaromatics as positive allosteric modulators for α4β2α5 nicotinic acetylcholine receptors” (Bioorg Med Chem Lett, 2014) one finds Activity, Emax and EC50 data, which are given here for 45 compounds.

Assay type in all cases: cell-based
The target of assay [1] is T1, Nicotinic acetylcholine receptor alpha4/beta2/alpha5 (Homo sapiens) (UniProt P17787+P43681+P30532). As to the kind of experiment: Agonist activity at human alpha4beta2alpha5 nACHR expressed in HEK-tsA201 cells by fluorometric analysis.
In assay [2] the target is T1, Nicotinic acetylcholine receptor alpha4/beta2/alpha5 (Homo sapiens). Description: Positive allosteric modulation of human alpha4beta2alpha5 nACHR expressed in HEK-tsA201 cells assessed as potentiation of nicotine-induced current at 1 uM preincubated for 15 mins followed by nicotine-treatment by fluorometric analysis. The essentials:
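In human α4β2α5 AChR HEK tsA201 cells (200,000/well, 20 h at 29 °C before testing), compound was added 15 min before nicotine. Potentiation of the nicotine response was read by membrane-potential fluorescence on a FLEXstation, with 3–4 wells averaged per point.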

For assay [3] the target is unchanged. As to the kind of experiment: Positive allosteric modulation of human alpha4beta2alpha5 nACHR expressed in HEK-tsA201 cells assessed as potentiation of nicotine-induced current preincubated for 15 mins followed by nicotine-treatment by fluorometric analysis relative to NS9283. The method in brief:
(§1)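 Human AChR subtypes were stably expressed in HEK tsA201 cells grown in DMEM with 10% FBS at 37 °C. Plating was 150,000/well for lines without α5 and 200,000/well for α5 lines, on poly-D-lysine plates. β2-containing lines were incubated 20 h at 29 °C before testing. Serial dilutions of compound were added 15 min before nicotine. Membrane-potential fluorescence was read on a FLEXstation, with 3–4 wells per point and a Hill equation fit.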

The target of assay [4] is Nicotinic acetylcholine receptor alpha4/beta2/alpha5 (Homo sapiens, UniProt P17787+P30532+P43681). As to the kind of experiment: Positive allosteric modulation of human alpha4beta2alpha5 nACHR expressed in HEK-tsA201 cells assessed as potentiation of nicotine-induced current preincubated for 15 mins followed by nicotine-treatment by fluorometric analysis. The method in brief:
as §1

Each structure is given as a SMILES string. Activity calls are given as the source filed them. The rule behind the calls is not given here.

Nicotinic acetylcholine receptor alpha4/beta2/alpha5, sequence (P17787 whole entry): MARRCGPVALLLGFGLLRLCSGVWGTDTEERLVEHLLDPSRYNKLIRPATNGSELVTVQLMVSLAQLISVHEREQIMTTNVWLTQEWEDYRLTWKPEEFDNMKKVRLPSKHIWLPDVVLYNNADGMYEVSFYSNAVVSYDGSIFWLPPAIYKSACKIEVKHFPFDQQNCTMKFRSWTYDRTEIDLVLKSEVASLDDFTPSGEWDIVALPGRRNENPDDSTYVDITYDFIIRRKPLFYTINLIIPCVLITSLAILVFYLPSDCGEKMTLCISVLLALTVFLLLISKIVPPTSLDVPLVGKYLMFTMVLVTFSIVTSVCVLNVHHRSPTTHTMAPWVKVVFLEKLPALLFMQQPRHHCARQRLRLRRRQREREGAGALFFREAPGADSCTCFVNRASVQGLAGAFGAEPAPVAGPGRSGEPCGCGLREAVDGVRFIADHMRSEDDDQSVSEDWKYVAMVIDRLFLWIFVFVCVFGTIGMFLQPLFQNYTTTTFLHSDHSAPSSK
Nicotinic acetylcholine receptor alpha4/beta2/alpha5, sequence (P43681 whole entry): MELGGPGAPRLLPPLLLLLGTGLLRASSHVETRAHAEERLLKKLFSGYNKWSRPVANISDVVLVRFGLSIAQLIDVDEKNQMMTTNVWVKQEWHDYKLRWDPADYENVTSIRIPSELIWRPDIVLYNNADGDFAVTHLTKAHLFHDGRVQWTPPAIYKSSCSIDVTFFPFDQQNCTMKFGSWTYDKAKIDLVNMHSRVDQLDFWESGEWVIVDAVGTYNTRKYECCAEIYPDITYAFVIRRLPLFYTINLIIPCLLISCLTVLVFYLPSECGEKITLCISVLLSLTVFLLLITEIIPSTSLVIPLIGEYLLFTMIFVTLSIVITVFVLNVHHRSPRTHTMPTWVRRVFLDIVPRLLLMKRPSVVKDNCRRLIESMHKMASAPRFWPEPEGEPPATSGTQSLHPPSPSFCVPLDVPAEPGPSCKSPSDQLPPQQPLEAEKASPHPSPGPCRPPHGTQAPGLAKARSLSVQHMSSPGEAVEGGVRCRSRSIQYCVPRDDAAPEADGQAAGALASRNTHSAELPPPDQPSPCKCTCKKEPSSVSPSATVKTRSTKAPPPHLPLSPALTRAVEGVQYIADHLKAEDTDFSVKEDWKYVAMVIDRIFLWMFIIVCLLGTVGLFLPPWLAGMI
Nicotinic acetylcholine receptor alpha4/beta2/alpha5, sequence (P30532 whole entry): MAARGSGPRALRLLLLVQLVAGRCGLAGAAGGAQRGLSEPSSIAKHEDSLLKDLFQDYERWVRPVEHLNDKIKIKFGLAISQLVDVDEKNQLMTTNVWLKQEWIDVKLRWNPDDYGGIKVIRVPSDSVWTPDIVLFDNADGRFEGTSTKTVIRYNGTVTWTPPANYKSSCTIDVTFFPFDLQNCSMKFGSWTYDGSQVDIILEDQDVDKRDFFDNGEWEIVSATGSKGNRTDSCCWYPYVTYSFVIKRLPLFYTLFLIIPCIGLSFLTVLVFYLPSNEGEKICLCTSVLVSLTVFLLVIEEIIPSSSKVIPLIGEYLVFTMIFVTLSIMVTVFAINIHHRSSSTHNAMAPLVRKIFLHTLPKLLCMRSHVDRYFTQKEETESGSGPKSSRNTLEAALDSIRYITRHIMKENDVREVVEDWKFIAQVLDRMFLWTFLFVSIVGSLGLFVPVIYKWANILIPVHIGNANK

In the case of `N#Cc1cccc(-n2ccc(-c3cccnc3)n2)c1`, the result in assay [1] and in assay [2] was inactive.
As for `C[n+]1cccc(-c2noc(-c3cccc(C#N)c3)n2)c1`, the result in assay [1] and in assay [2] was inactive.
Take `N#Cc1cccc(-n2nnc(-c3cnccc3Cl)n2)c1`: the outcome in assay [1] and in assay [2] was inactive.
Regarding `Fc1ccc(-c2nc(-c3cccnc3)no2)cc1F`, in assay [1], the result was inactive. Moreover, the Activity in assay [2] is > 50%. Moreover, in assay [3], the Emax came out at 1.2. For the same compound, the EC50 (usually the concentration needed to bring the measured effect to its halfway point) in assay [4] was determined as 1300 nM.
With `N#Cc1cccc(-n2cc(-c3cccnc3)nn2)c1`, the outcome in assay [1] and in assay [2] was inactive.
As for `COc1ccc(OC)c(-n2nnc(-c3cccnc3)n2)c1`, the outcome in assay [1] and in assay [2] was inactive.
Consider `Clc1ccccc1-c1nc(-c2cccnc2)no1`, for which the outcome in assay [1] and in assay [2] was inactive.
As to `N#Cc1cccc(-n2nnc(-c3cncc(Cl)c3)n2)c1`, the result in assay [1] and in assay [2] was inactive.
As to `Cc1ccc(-n2nnc(-c3cccnc3)n2)cc1C#N`, the outcome in assay [1] and in assay [2] was inactive.
Take `N#Cc1cccc(-n2nnc(-c3ccc(Cl)nc3)n2)c1`: the result in assay [1] and in assay [2] was inactive.
Regarding `COc1cc(OC)cc(-n2nnc(-c3cccnc3)n2)c1`, the result in assay [1] and in assay [2] was inactive.
On to `Brc1cccc(-n2nnc(-c3cccnc3)n2)c1`, for which the outcome in assay [1] and in assay [2] was inactive.
On to `NC(=O)c1cccc(-n2nnc(-c3cccnc3)n2)c1`, for which the result in assay [1] and in assay [2] was inactive.
Consider `Fc1ccc(-n2nnc(-c3cccnc3)n2)c(F)c1`, for which the result in assay [1] and in assay [2] was inactive.
In the case of `O=[N+]([O-])c1cccc(-c2nc(-c3cccnc3)no2)c1`, the result in assay [1] was inactive. Also, the Activity in assay [2] was > 50%. Moreover, the Emax in assay [3] was determined as 1.2. Further, the EC50 in assay [4] was found to be 690 nM.
As for `N#Cc1cccc(-c2ccn(-c3cccnc3)n2)c1`, the result in assay [1] and in assay [2] was inactive.
With `C[n+]1cccc(-c2nnn(-c3cccc(C#N)c3)n2)c1`, the outcome in assay [1] and in assay [2] was inactive.
On to `N#Cc1cccc(-c2nc(-c3ccccc3)no2)c1`, for which the result in assay [1] and in assay [2] was inactive.
In the case of `N#Cc1cccc(-n2cnc(-c3cccnc3)c2)c1`, the result in assay [1] and in assay [2] was inactive.
For `N#Cc1cccc(-c2ncn(-c3cccnc3)n2)c1`, the result in assay [1] and in assay [2] was inactive.
Consider `Clc1ccc(-c2nc(-c3cccnc3)no2)cc1`, for which the result in assay [1] and in assay [2] was inactive.
For the compound `N#Cc1cccc(-n2nnc(-c3cccnc3Cl)n2)c1`, the result in assay [1] and in assay [2] was inactive.
Take `Clc1cc(Cl)cc(-n2nnc(-c3cccnc3)n2)c1`: the result in assay [1] and in assay [2] was inactive.
`COc1cccc(-c2nc(-c3cccnc3)no2)c1`: the result in assay [1] and in assay [2] was inactive.
Take `N#Cc1cccc(-c2cn(-c3cccnc3)cn2)c1`: the outcome in assay [1] and in assay [2] was inactive.
Consider `FC(F)(F)Oc1cccc(-c2nc(-c3cccnc3)no2)c1`, for which the result in assay [1] and in assay [2] was inactive.
As to `O=[N+]([O-])c1ccc(-c2nc(-c3cccnc3)no2)cc1`, in assay [1], the result was inactive. Further, the Activity in assay [2] is > 50%. In addition, in assay [3], the Emax worked out at 0.81. Also, the concentration for a half-maximal effect (EC50) in assay [4] is 1700 nM.
For the compound `Clc1ccccc1-n1nnc(-c2cccnc2)n1`, the outcome in assay [1] and in assay [2] was inactive.
In the case of `N#Cc1cccc(-c2nc(-c3ccccn3)no2)c1`, the result in assay [1] and in assay [2] was inactive.
`N#Cc1cccc(-n2cc(-c3cccnc3)cn2)c1`: the outcome in assay [1] and in assay [2] was inactive.
`Fc1cccc(-c2nc(-c3cccnc3)no2)c1`: the result in assay [1] and in assay [2] was inactive.
Consider `c1cncc(-c2nnn(-c3cccnc3)n2)c1`, for which the result in assay [1] was inactive. Further, the Activity in assay [2] was > 50%. Besides, in assay [3], the Emax stood at 1.9. Also, in assay [4], the EC50 turned out to be 700 nM.
On to `N#Cc1cccc(-n2nnc(-c3ccccn3)n2)c1`, for which the outcome in assay [1] and in assay [2] was inactive.
As to `N#Cc1cccc(-c2nc(-c3ccncc3)no2)c1`, the outcome in assay [1] and in assay [2] was inactive.
Consider `N#Cc1cccc(-n2cnc(-c3cccnc3)n2)c1`, for which the outcome in assay [1] and in assay [2] was inactive.
Consider `O=[N+]([O-])c1ccccc1-c1nc(-c2cccnc2)no1`, for which the result in assay [1] and in assay [2] was inactive.
Turning to `N#Cc1cccc(-n2nnc(-c3ccncc3)n2)c1`, the result in assay [1] and in assay [2] was inactive.
Regarding `Fc1cccc(-c2nc(-c3cccnc3)no2)c1F`, the result in assay [1] and in assay [2] was inactive.
On to `c1cncc(-c2noc(-c3cccnc3)n2)c1`, for which the outcome in assay [1] was inactive. The Activity in assay [2] is > 50%. Also, the Emax in assay [3] was 0.98. In addition, the EC50 in assay [4] stood at 1000 nM.
As to `FC(F)(F)c1cccc(-c2nc(-c3cccnc3)no2)c1`, the outcome in assay [1] and in assay [2] was inactive.
Turning to `N#Cc1cccc(-n2nnc(-c3ccccc3)n2)c1`, the outcome in assay [1] and in assay [2] was inactive.
As to `c1ccc(-c2nc(-c3cccnc3)no2)cc1`, the outcome in assay [1] and in assay [2] was inactive.
For `N#Cc1cccc(-c2cn(-c3cccnc3)nn2)c1`, the result in assay [1] and in assay [2] was inactive.
With `N#Cc1ccc(-n2nnc(-c3cccnc3)n2)cc1`, the outcome in assay [1] was inactive. Also, in assay [2], the Activity is > 50%. Besides, in assay [3], the Emax was determined as 0.96. The EC50 in assay [4] was 2200 nM.
Turning to `N#Cc1cccc(-c2nnc(-c3cccnc3)[nH]2)c1`, the outcome in assay [1] and in assay [2] was inactive.
